ChEMBL document CHEMBL3526046, “The role of aldehyde oxidase and xanthine oxidase in the biotransformation of a novel negative allosteric modulator of metabotropic glutamate receptor subtype 5” (Drug Metab Dispos, 2012)

Key:
[1] = Drug level in human hepatic S9 fraction treated with 25 uM VU0409106 by LC-UV-MS analysis; format: ADME, tissue-based, Liver
Method in brief: (§1)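 Hepatic S9 (5 mg/ml) in 0.1 M potassium phosphate pH 7.4 with 3 mM MgCl2 and 25 µM substrate, 37°C, 1 h under ambient oxygen; NADPH (2 mM) added in select runs. Reactions started by adding substrate. Protein precipitated with 2 volumes MeCN and the supernatant dried under nitrogen, reconstituted in 85:15 10 mM ammonium formate (pH 4.1)-MeCN, then analysed by LC-MS.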

[2] = Drug level in cynomolgus monkey hepatic S9 fraction treated with 25 uM VU0409106 by LC-UV-MS analysis; format: ADME, tissue-based, Macaca fascicularis, Liver; method in brief: as §1
[3] = tested on: Plasma; assay: Retention time in Sprague-Dawley rat plasma treated with 56.6 mg/kg, ip VU0409106 single dose; format: ADME, organism-based; set-up: dose 56.6 mg/kg, route intraperitoneal; details: in vivo
Method in brief: (§2)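 Male Sprague-Dawley rats given a single intraperitoneal dose of 56.6 mg/kg. Plasma extracted with 2 volumes acetonitrile and centrifuged; metabolites profiled by LC-MS/MS.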

[4] = tested on: Hepatocyte; assay: Drug level in Sprague-Dawley rat cryopreserved hepatocytes treated with 25 uM VU0409106 by LC-UV-MS analysis; format: ADME, cell-based
[5] = Drug level in Sprague-Dawley rat hepatic S9 fraction treated with 25 uM VU0409106 by LC-MS/MS analysis in presence of 100 uM allopurinol xanthine oxidase inhibitor; format: ADME, tissue-based, Liver; method in brief: as §1
[6] = Drug level in Sprague-Dawley rat hepatic S9 fraction treated with 3-fluoro-N-(4-methylthiazol-2-yl)-5-(6-oxo-1,6-dihydropyrimidin-5-yloxy)benzamide by LC-MS/MS analysis in presence of 100 uM allopurinol xanthine oxidase inhibitor; format: ADME, tissue-based, Liver
[7] = tested on: Plasma; assay: Drug level in Sprague-Dawley rat plasma treated with 56.6 mg/kg, ip VU0409106 single dose by LC-MS/MS analysis; format: ADME, organism-based; set-up: dose 56.6 mg/kg, route intraperitoneal; details: in vivo; method in brief: as §2
[8] = Drug level in Sprague-Dawley rat hepatic S9 fraction treated with 25 uM VU0409106 by LC-UV-MS analysis; format: ADME, tissue-based, Liver; method in brief: as §1
[9] = tested on: Hepatocyte; assay: Drug level in human cryopreserved hepatocytes treated with 25 uM VU0409106 by LC-MS/MS analysis; format: ADME, cell-based
Method in brief: (§3)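 Pooled cryopreserved hepatocytes (2 × 10^6 cells/ml) in Krebs-Henseleit buffer, 25 µM substrate, 37°C for 4 h. Rat donors were 14 males, cynomolgus 4 males, human 20 mixed gender. Cells precipitated with 2 volumes MeCN, centrifuged at 4°C; supernatant dried under nitrogen, reconstituted in 15% aqueous MeCN for LC-MS.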

[10] = Drug level in cynomolgus monkey cryopreserved hepatocytes treated with 25 uM VU0409106 by LC-MS/MS analysis; format: ADME, cell-based, Macaca fascicularis, Hepatocyte; method in brief: as §3
[11] = tested on: Hepatocyte; assay: Drug level in human cryopreserved hepatocytes treated with 25 uM VU0409106 by LC-MS/MS analysis in presence of 1-ABT pan-450 inactivator; format: ADME, cell-based; method in brief: as §3
[12] = tested on: Hepatocyte; assay: Drug level in Sprague-Dawley rat cryopreserved hepatocytes treated with 25 uM VU0409106 by LC-MS/MS analysis in presence of 1-ABT pan-450 inactivator; format: ADME, cell-based

Drug metabolism [1] | Drug metabolism [2] | Retention_time [3] | Drug metabolism [4] | Drug metabolism [5] | Drug metabolism [6] | Drug metabolism [7] | Drug metabolism [8] | Drug metabolism [9] | Drug metabolism [10] | Drug metabolism [11] | Drug metabolism [12] | Compound
metabolite_detected | metabolite_detected | 12.3 min | metabolite_detected | metabolite_not_detected | metabolite_not_detected | metabolite_detected | metabolite_detected | – | – | – | – | Cc1csc(NC(=O)c2cc(F)cc(Oc3c[nH]c(=O)[nH]c3=O)c2)n1
metabolite_detected | metabolite_detected | 13.4 min | metabolite_detected | – | – | metabolite_detected | – | metabolite_detected | metabolite_detected | metabolite_not_detected | metabolite_not_detected | Cc1csc(NC(=O)c2cc(O)cc(Oc3c[nH]c(=O)[nH]c3=O)c2)n1
